In ChEMBL document CHEMBL2086252, “Syntheses and evaluation of anticonvulsant activity of novel branched alkyl carbamates” (J Med Chem, 2012):
Activity calls are given as the source filed them. The calls are words filed in the database; no cut-off is given here.

Assays:
Mus musculus [1] = experiment: Anticonvulsant activity in albino CF1 mouse assessed as protection against maximal electroshock-induced seizures at 100 mg/kg, ip after 4 hrs; type: functional, organism-based; parameters: dose 100 mg/kg
Summary of the method: (§1)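 Mice dosed ip at 30, 100 or 300 mg/kg, then tested 0.5 h and 4 h after administration in the MES or scMet test. Protection was recorded as animals protected over animals tested. Neurotoxicity was recorded as motor impairment or sedation, as animals affected over animals tested.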

Mus musculus [2] = experiment: Neurotoxicity in albino CF1 mouse assessed as minimal motor impairment at 30 mg/kg, ip after 4 hrs by rotarod test; type: toxicity, organism-based; parameters: dose 30 mg/kg, route intraperitoneal; conditions: in vivo; summary of the method: as §1
Rattus norvegicus [3] = experiment: Neurotoxicity in pilocarpine-induced status epilepticus Sprague-Dawley albino rat model assessed as minimal motor impairment at 100 mg/kg, ip after 2 hrs by rotarod test; type: toxicity, organism-based; parameters: dose 100 mg/kg, route intraperitoneal; conditions: in vivo
Mus musculus [4] = experiment: Anticonvulsant activity in albino CF1 mouse assessed as protection against subcutaneous metrazol-induced seizures at 300 mg/kg, ip after 0.5 hrs; type: functional, organism-based; parameters: dose 300 mg/kg; summary of the method: as §1
Mus musculus [5] = experiment: Anticonvulsant activity in albino CF1 mouse assessed as protection against subcutaneous metrazol-induced seizures at 100 mg/kg, ip after 4 hrs; type: functional, organism-based; parameters: dose 100 mg/kg; summary of the method: as §1
Mus musculus [6] = experiment: Anticonvulsant activity in albino CF1 mouse assessed as protection against subcutaneous metrazol-induced seizures at 100 mg/kg, ip after 0.5 hrs; type: functional, organism-based; parameters: dose 100 mg/kg; summary of the method: as §1
Rattus norvegicus [7] = experiment: Neurotoxicity in pilocarpine-induced status epilepticus Sprague-Dawley albino rat model assessed as minimal motor impairment at 100 mg/kg, ip after 0.5 hrs by rotarod test; type: toxicity, organism-based; parameters: dose 100 mg/kg, route intraperitoneal; conditions: in vivo
Rattus norvegicus [8] = experiment: Neurotoxicity in pilocarpine-induced status epilepticus Sprague-Dawley albino rat model assessed as minimal motor impairment at 30 mg/kg, ip after 0.25 hr by rotarod test; type: toxicity, organism-based; parameters: dose 30 mg/kg, route intraperitoneal; conditions: in vivo
Summary of the method: (§2)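 Rat pilocarpine status epilepticus model: test carbamate given at 0 or 30 min after the first observed Racine stage 3 motor seizure, which marks SE onset. Neurotoxicity was scored within the same model.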

Rattus norvegicus [9] = experiment: Neurotoxicity in pilocarpine-induced status epilepticus Sprague-Dawley albino rat model assessed as minimal motor impairment at 100 mg/kg, ip after 0.25 hr by rotarod test; type: toxicity, organism-based; parameters: dose 100 mg/kg, route intraperitoneal; conditions: in vivo
Mus musculus [10] = experiment: Anticonvulsant activity in albino CF1 mouse assessed as protection against maximal electroshock-induced seizures at 30 mg/kg, ip after 0.5 hrs; type: functional, organism-based; parameters: dose 30 mg/kg; summary of the method: as §1
Mus musculus [11] = experiment: Neurotoxicity in albino CF1 mouse assessed as minimal motor impairment at 30 mg/kg, ip after 0.5 hrs by rotarod test; type: toxicity, organism-based; parameters: dose 30 mg/kg, route intraperitoneal; conditions: in vivo; summary of the method: as §1
Mus musculus [12] = experiment: Anticonvulsant activity in albino CF1 mouse assessed as protection against maximal electroshock-induced seizures at 100 mg/kg, ip after 0.5 hrs; type: functional, organism-based; parameters: dose 100 mg/kg; summary of the method: as §1
Rattus norvegicus [13] = experiment: Anticonvulsant activity in ip dosed Sprague-Dawley albino rat assessed as protection against pilocarpine-induced status epilepticus after 0.5 hrs; type: functional
Summary of the method: (§3)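 Pilocarpine status epilepticus model in rats. Number and severity of convulsive seizures were observed behaviourally.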

Rattus norvegicus [14] = experiment: Anticonvulsant activity in Sprague-Dawley albino rat assessed as protection against pilocarpine-induced status epilepticus at 65 mg/kg, ip; type: functional, organism-based; parameters: dose 65 mg/kg; summary of the method: as §3
Mus musculus [15] = experiment: Neurotoxicity in albino CF1 mouse assessed as minimal motor impairment at 300 mg/kg, ip after 0.5 hrs by rotarod test; type: toxicity, organism-based; parameters: dose 300 mg/kg, route intraperitoneal; conditions: in vivo; summary of the method: as §1
Rattus norvegicus [16] = experiment: Neurotoxicity in pilocarpine-induced status epilepticus Sprague-Dawley albino rat model assessed as minimal motor impairment at 30 mg/kg, ip after 0.5 hrs by rotarod test; type: toxicity, organism-based; parameters: dose 30 mg/kg, route intraperitoneal; conditions: in vivo; summary of the method: as §2
Mus musculus [17] = experiment: Anticonvulsant activity in albino CF1 mouse assessed as protection against maximal electroshock-induced seizures at 30 mg/kg, ip after 4 hrs; type: functional, organism-based; parameters: dose 30 mg/kg; summary of the method: as §1
Rattus norvegicus [18] = experiment: Neurotoxicity in pilocarpine-induced status epilepticus Sprague-Dawley albino rat model assessed as minimal motor impairment at 30 mg/kg, ip after 1 hr by rotarod test; type: toxicity, organism-based; parameters: dose 30 mg/kg, route intraperitoneal; conditions: in vivo; summary of the method: as §2
Rattus norvegicus [19] = experiment: Neurotoxicity in pilocarpine-induced status epilepticus Sprague-Dawley albino rat model assessed as minimal motor impairment at 65 mg/kg, ip after 0.5 hrs by rotarod test; type: toxicity, organism-based; parameters: dose 65 mg/kg, route intraperitoneal; conditions: in vivo; summary of the method: as §2
Mus musculus [20] = experiment: Anticonvulsant activity in albino CF1 mouse assessed as protection against subcutaneous metrazol-induced seizures at 300 mg/kg, ip after 4 hrs; type: functional, organism-based; parameters: dose 300 mg/kg; summary of the method: as §1
Mus musculus [21] = experiment: Anticonvulsant activity in albino CF1 mouse assessed as protection against subcutaneous metrazol-induced seizures at 30 mg/kg, ip after 0.5 hrs; type: functional, organism-based; parameters: dose 30 mg/kg; summary of the method: as §1
Rattus norvegicus [22] = experiment: Neurotoxicity in pilocarpine-induced status epilepticus Sprague-Dawley albino rat model assessed as minimal motor impairment at 100 mg/kg, ip after 4 hrs by rotarod test; type: toxicity, organism-based; parameters: dose 100 mg/kg, route intraperitoneal; conditions: in vivo
Rattus norvegicus [23] = experiment: Neurotoxicity in pilocarpine-induced status epilepticus Sprague-Dawley albino rat model assessed as minimal motor impairment at 30 mg/kg, ip after 2 hrs by rotarod test; type: toxicity, organism-based; parameters: dose 30 mg/kg, route intraperitoneal; conditions: in vivo; summary of the method: as §2
Mus musculus [24] = experiment: Neurotoxicity in albino CF1 mouse assessed as minimal motor impairment at 100 mg/kg, ip after 4 hrs by rotarod test; type: toxicity, organism-based; parameters: dose 100 mg/kg, route intraperitoneal; conditions: in vivo; summary of the method: as §1
Rattus norvegicus [25] = experiment: Neurotoxicity in pilocarpine-induced status epilepticus Sprague-Dawley albino rat model assessed as minimal motor impairment at 30 mg/kg, ip after 4 hrs by rotarod test; type: toxicity, organism-based; parameters: dose 30 mg/kg, route intraperitoneal; conditions: in vivo; summary of the method: as §2
Mus musculus [26] = experiment: Anticonvulsant activity in albino CF1 mouse assessed as protection against subcutaneous metrazol-induced seizures at 30 mg/kg, ip after 4 hrs; type: functional, organism-based; parameters: dose 30 mg/kg; summary of the method: as §1
Mus musculus [27] = experiment: Anticonvulsant activity in albino CF1 mouse assessed as protection against maximal electroshock-induced seizures at 300 mg/kg, ip after 0.5 hrs; type: functional, organism-based; parameters: dose 300 mg/kg; summary of the method: as §1
Mus musculus [28] = experiment: Anticonvulsant activity in albino CF1 mouse assessed as protection against maximal electroshock-induced seizures at 300 mg/kg, ip after 4 hrs; type: functional, organism-based; parameters: dose 300 mg/kg; summary of the method: as §1
Mus musculus [29] = experiment: Neurotoxicity in albino CF1 mouse assessed as minimal motor impairment at 300 mg/kg, ip after 4 hrs by rotarod test; type: toxicity, organism-based; parameters: dose 300 mg/kg, route intraperitoneal; conditions: in vivo; summary of the method: as §1

## CCC(C)C(COC(N)=O)C(C)C (racemic)
Mus musculus [1]
  Activity: inactive
Mus musculus [2]
  Activity: Non-toxic
Rattus norvegicus [3]
  Activity: Non-toxic
Mus musculus [4]
  Activity: Active
Mus musculus [5]
  Activity: inactive
Mus musculus [6]
  Activity: Active
Rattus norvegicus [7]
  Activity: Toxic
Rattus norvegicus [8]
  Activity: Non-toxic
Rattus norvegicus [9]
  Activity: Toxic
Mus musculus [10]
  Activity: inactive
Mus musculus [11]
  Activity: Non-toxic
Mus musculus [12]
  Activity: Active
Rattus norvegicus [13]
  ED50: 114 mg/kg
  ED97: 199 mg/kg
Rattus norvegicus [14]
  Activity: Active
Mus musculus [15]
  Activity: Toxic
Rattus norvegicus [16]
  Activity: Non-toxic
Mus musculus [17]
  Activity: inactive
Rattus norvegicus [18]
  Activity: Non-toxic
Rattus norvegicus [19]
  Activity: Non-toxic
Mus musculus [20]
  Activity: inactive
Mus musculus [21]
  Activity: inactive
Rattus norvegicus [22]
  Activity: Non-toxic
Rattus norvegicus [23]
  Activity: Non-toxic
Mus musculus [24]
  Activity: Non-toxic
Rattus norvegicus [25]
  Activity: Non-toxic
Mus musculus [26]
  Activity: inactive
Mus musculus [27]
  Activity: Active
Mus musculus [28]
  Activity: inactive
Mus musculus [29]
  Activity: Non-toxic
